Measured values published in ChEMBL document CHEMBL3232922, “Discovery and SAR of 6-alkyl-2,4-diaminopyrimidines as histamine H₄ receptor antagonists” (J Med Chem, 2014).

Columns and labels:
[1] = Half life in rat at 2 mg/kg, iv; format: ADME, organism-based; parameters: dose 2 mg/kg, route intravenous; conditions: in vivo
[2] = Cmax in beagle dog at 10 mg/kg, po; format: ADME, organism-based, Canis lupus familiaris; parameters: dose 10 mg/kg, route oral; conditions: in vivo
Canis familiaris [3] = assay: AUC in beagle dog at 2 mg/kg, iv; format: ADME, organism-based, Canis lupus familiaris, Plasma; parameters: dose 2 mg/kg, route intravenous; conditions: in vivo
[4] = Oral bioavailability in beagle dog at 10 mg/kg; format: ADME, organism-based, Canis lupus familiaris; conditions: in vivo
[5] = Cmax in Sprague-Dawley rat at 10 mg/kg, po; format: ADME, organism-based; parameters: dose 10 mg/kg, route oral; conditions: in vivo
[6] = Half life in human microsomes; format: ADME, Microsome
[7] = Oral bioavailability in rat at 10 mg/kg; format: ADME, organism-based; conditions: in vivo
Rattus norvegicus [8] = assay: Volume of distribution at steady state in Sprague-Dawley rat at 2 mg/kg, iv; format: ADME, organism-based; parameters: dose 2 mg/kg, route intravenous; conditions: in vivo
[9] = Tmax in Sprague-Dawley rat at 10 mg/kg, po; format: ADME, organism-based; parameters: dose 10 mg/kg, route oral; conditions: in vivo
[10] = AUC in beagle dog at 10 mg/kg, po; format: ADME, organism-based, Canis lupus familiaris; parameters: dose 10 mg/kg, route oral; conditions: plasma
Canis familiaris [11] = assay: Clearance in beagle dog at 2 mg/kg, iv; format: ADME, organism-based, Canis lupus familiaris; parameters: dose 2 mg/kg, route intravenous; conditions: in vivo
Rattus norvegicus [12] = assay: Clearance in Sprague-Dawley rat at 2 mg/kg, iv; format: ADME, organism-based; parameters: dose 2 mg/kg, route intravenous; conditions: in vivo
Histamine H3 receptor = Histamine H3 receptor (Homo sapiens, UniProt Q9Y5N1); assay: Displacement of [3H]N-alpha-methylhistamine from human recombinant histamine H3 receptor expressed in SK-N-MC cells after 45 mins by competition binding analysis; format: cell-based
[13] = Half life in Sprague-Dawley rat at 10 mg/kg, po; format: ADME, organism-based; parameters: dose 10 mg/kg, route oral; conditions: in vivo
Rattus norvegicus [14] = assay: Half life in Sprague-Dawley rat at 2 mg/kg, iv; format: ADME, organism-based; parameters: dose 2 mg/kg, route intravenous; conditions: in vivo
[15] = Initial plasma concentration in Sprague-Dawley rat at 2 mg/kg, iv; format: ADME, organism-based; parameters: dose 2 mg/kg, route intravenous
Histamine H4 receptor [16] = molecular target: T1, Histamine H4 receptor (Homo sapiens, UniProt Q9H3N8); assay: Antagonist activity at human histamine H4 receptor expressed in SK-N-MC cells assessed as reduction of histamine-induced inhibition of cAMP-mediated beta-galactosidase reporter gene activity treated 10 mins prior to histamine challenge by microplate reader analysis; format: functional, cell-based; conditions: read-out: pA2 (converted)
[17] = molecular target: Voltage-gated inwardly rectifying potassium channel KCNH2 (Homo sapiens, UniProt Q12809); assay: Inhibition of human ERG channel transfected in HEK293 cells assessed as reduction in delayed rectifier current by patch clamp assay; format: cell-based
Procedure, shortened: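 The delayed rectifier current (IKr) was recorded in hERG-transfected HEK293 cells with the compound at 3 μM.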

hERG (KCNH2) = hERG (KCNH2) (Homo sapiens, UniProt Q12809); assay: Inhibition of human ERG channel transfected in HEK293 cells assessed as reduction in delayed rectifier current at 3 uM by patch clamp assay; format: cell-based; conditions: HEK293 cells transfected with human ERG channel
Histamine H4 receptor [18] = molecular target: T1, Histamine H4 receptor; assay: Displacement of [3H]histamine from human recombinant histamine H4 receptor expressed in SK-N-MC cells after 45 mins by competition binding analysis; format: cell-based
[19] = Cmax in rat at 10 mg/kg, po; format: ADME, organism-based; parameters: dose 10 mg/kg, route oral; conditions: in vivo
[20] = Permeability from apical to basolateral side in human Caco cells; format: ADME, cell-based; conditions: Caco-2, read-out: permeability
[21] = Half life in beagle dog at 10 mg/kg, po; format: ADME, organism-based, Canis lupus familiaris; parameters: dose 10 mg/kg, route oral; conditions: in vivo
[22] = Half life in rat at 10 mg/kg, po; format: ADME, organism-based; parameters: dose 10 mg/kg, route oral; conditions: in vivo
[23] = Volume of distribution at steady state in beagle dog at 2 mg/kg, iv; format: ADME, organism-based, Canis lupus familiaris; parameters: dose 2 mg/kg, route intravenous; conditions: in vivo, read-out: Vdss
[24] = AUC in Sprague-Dawley rat at 10 mg/kg, po; format: ADME, organism-based; parameters: dose 10 mg/kg, route oral; conditions: plasma
[25] = Half life in beagle dog at 2 mg/kg, iv; format: ADME, organism-based, Canis lupus familiaris; parameters: dose 2 mg/kg, route intravenous; conditions: in vivo
[26] = Initial plasma concentration in beagle dog at 2 mg/kg, iv; format: ADME, organism-based, Canis lupus familiaris; parameters: dose 2 mg/kg, route intravenous
[27] = Half life in rat microsomes; format: ADME, Microsome
Histamine H4 receptor [28] = molecular target: T2, Histamine H4 receptor (Mus musculus, UniProt Q91ZY2); assay: Antagonist activity at mouse histamine H4 receptor expressed in SK-N-MC cells assessed as reduction of histamine-induced inhibition of cAMP-mediated beta-galactosidase reporter gene activity treated 10 mins prior to histamine challenge by microplate reader analysis; format: functional, cell-based; conditions: read-out: pA2 (converted)
T2 sequence (Q91ZY2 whole entry): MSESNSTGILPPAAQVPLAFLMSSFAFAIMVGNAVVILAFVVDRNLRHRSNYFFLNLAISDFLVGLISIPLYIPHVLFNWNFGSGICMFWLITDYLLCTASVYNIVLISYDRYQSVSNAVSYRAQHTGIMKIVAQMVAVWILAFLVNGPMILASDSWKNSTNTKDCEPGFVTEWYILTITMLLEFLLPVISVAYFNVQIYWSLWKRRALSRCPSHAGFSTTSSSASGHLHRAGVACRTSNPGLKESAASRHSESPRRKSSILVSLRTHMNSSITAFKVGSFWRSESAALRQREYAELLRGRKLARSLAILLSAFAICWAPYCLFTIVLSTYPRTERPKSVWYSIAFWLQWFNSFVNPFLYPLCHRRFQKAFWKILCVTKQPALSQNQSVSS

Histamine H4 receptor [29] = molecular target: T2, Histamine H4 receptor; assay: Partial agonist activity at mouse histamine H4 receptor
Histamine H4 receptor [30] = molecular target: T2, Histamine H4 receptor; assay: Displacement of [3H]histamine from mouse histamine H4 receptor expressed in SK-N-MC cells after 45 mins by competition binding analysis; format: cell-based
Procedure, shortened: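 Transfected cells expressing the H4 receptor, competition against [3H]histamine. Ki is the geometric mean of at least three independent determinations (each in triplicate), calculated by the Cheng–Prusoff equation.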

[31] = Volume of distribution at steady state in rat at 2 mg/kg, iv; format: ADME, organism-based; parameters: dose 2 mg/kg, route intravenous; conditions: in vivo, read-out: Vdss
[32] = Clearance in rat at 2 mg/kg, iv; format: ADME, organism-based; parameters: dose 2 mg/kg, route intravenous; conditions: in vivo
[33] = AUC in rat at 2 mg/kg, iv; format: ADME, organism-based; parameters: dose 2 mg/kg, route intravenous; conditions: plasma
[34] = Tmax in beagle dog at 10 mg/kg, po; format: ADME, organism-based, Canis lupus familiaris; parameters: dose 10 mg/kg, route oral; conditions: in vivo
[35] = AUC in Sprague-Dawley rat at 2 mg/kg, iv; format: ADME, organism-based; parameters: dose 2 mg/kg, route intravenous; conditions: plasma
[36] = Permeability from basolateral to apical side in human Caco cells; format: ADME, cell-based; conditions: Caco-2, read-out: permeability
[37] = Oral bioavailability in Sprague-Dawley rat at 10 mg/kg; format: ADME, organism-based; conditions: in vivo
Histamine H4 receptor [38] = molecular target: T1, Histamine H4 receptor; assay: Agonist activity at human H4 receptor; conditions: read-out: EC50

T1 sequence (Q9H3N8 whole entry): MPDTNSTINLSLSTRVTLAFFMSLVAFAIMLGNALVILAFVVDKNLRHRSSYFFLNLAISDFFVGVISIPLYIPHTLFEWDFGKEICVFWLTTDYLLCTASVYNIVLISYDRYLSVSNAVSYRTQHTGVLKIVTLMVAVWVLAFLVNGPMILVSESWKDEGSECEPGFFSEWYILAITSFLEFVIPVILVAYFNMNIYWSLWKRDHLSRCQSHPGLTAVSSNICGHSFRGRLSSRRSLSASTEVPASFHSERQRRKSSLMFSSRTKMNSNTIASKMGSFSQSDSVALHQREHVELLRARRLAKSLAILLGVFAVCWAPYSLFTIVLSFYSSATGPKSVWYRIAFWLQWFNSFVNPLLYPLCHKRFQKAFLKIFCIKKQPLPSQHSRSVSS
Sequence of Voltage-gated inwardly rectifying potassium channel KCNH2 (Q12809 whole entry): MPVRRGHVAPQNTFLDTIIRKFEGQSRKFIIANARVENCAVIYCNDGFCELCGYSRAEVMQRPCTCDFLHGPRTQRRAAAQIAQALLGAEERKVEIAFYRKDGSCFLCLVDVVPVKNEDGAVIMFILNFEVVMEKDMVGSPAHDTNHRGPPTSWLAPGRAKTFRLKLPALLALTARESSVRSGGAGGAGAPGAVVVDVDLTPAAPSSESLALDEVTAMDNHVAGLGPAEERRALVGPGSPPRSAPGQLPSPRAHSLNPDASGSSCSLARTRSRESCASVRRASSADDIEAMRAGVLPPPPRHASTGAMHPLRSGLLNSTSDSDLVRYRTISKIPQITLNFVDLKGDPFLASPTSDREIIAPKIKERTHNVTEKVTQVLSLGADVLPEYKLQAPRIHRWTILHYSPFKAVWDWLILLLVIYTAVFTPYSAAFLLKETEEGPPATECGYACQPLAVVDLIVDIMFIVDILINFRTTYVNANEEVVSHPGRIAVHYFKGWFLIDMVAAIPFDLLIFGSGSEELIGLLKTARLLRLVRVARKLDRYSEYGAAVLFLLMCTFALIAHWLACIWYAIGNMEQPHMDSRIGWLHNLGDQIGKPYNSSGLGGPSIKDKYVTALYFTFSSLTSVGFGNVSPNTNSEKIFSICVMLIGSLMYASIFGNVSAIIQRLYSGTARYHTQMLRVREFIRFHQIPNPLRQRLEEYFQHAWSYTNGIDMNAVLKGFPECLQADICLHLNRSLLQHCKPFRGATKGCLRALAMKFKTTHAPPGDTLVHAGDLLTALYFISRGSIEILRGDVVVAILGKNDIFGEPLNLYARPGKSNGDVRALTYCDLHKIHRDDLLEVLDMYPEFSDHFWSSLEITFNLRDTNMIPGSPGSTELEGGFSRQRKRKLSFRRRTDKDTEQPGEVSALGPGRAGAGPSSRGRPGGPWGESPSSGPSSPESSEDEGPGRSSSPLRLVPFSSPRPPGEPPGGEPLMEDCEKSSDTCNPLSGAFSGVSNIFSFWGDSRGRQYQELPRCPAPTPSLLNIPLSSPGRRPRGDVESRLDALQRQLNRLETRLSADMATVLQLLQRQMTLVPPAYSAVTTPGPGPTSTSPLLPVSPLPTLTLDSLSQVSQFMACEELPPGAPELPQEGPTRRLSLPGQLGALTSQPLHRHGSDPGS
Sequence of hERG (KCNH2) (Q12809 whole entry): as above
Sequence of Histamine H3 receptor (Q9Y5N1 whole entry): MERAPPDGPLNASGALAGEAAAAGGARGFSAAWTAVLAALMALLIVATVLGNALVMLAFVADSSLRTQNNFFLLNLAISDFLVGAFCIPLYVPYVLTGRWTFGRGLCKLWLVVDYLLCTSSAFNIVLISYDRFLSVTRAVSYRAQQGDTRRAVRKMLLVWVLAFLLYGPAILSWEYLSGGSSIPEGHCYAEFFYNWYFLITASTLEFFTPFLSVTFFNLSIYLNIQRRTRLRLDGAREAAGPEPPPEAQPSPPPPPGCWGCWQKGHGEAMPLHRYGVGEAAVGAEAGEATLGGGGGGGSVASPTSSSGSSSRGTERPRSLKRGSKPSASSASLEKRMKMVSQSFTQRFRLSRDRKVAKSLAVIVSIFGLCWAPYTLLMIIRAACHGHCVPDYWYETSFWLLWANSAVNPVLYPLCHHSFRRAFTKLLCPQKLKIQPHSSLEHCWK

Structure (SMILES): Nc1nc(C2CCCC2)cc(N2CCNCC2)n1
- half-life [1]: 66 min
- Cmax [2]: 1490 nM
- AUC (Canis familiaris [3]): 5.38 µM·h
- bioavailability [4]: 114%
- Cmax [5]: 600 nM
- half-life [6]: > 100 min
- bioavailability [7]: 20%
- Vdss (Rattus norvegicus [8]): 3.1 L/kg
- Tmax [9]: 2 h
- AUC [10]: 30.8 µM·h
- CL (Canis familiaris [11]): 21.19 L/h/kg
- CL (Rattus norvegicus [12]): 0.422 L/h/kg
- Ki (Histamine H3 receptor): 24 nM
- half-life [13]: 522 min
- t1/2 (Rattus norvegicus [14]): 2.2 h
- C0 [15]: 25 µM
- Kb (Histamine H4 receptor [16]): 0.316 nM
- INH [17]: > 10 µM
- inhibition at 3 µM (hERG (KCNH2)): 21%
- Ki (Histamine H4 receptor [18]): 1.2 nM
- Cmax [19]: 310 nM
- Papp A→B [20]: 32 ×10⁻⁶ cm/s
- half-life [21]: 541 min
- half-life [22]: 540 min
- Vd [23]: 24.4 L/kg
- AUC [24]: 8.2 µM·h
- half-life [25]: 646 min
- C0 [26]: 1760 nM
- half-life [27]: 86 min
- Kb (Histamine H4 receptor [28]): 10 nM
- EC50 (Histamine H4 receptor [29]): 7.3 nM
- Ki (Histamine H4 receptor [30]): 20 nM
- Vd [31]: 2.7 L/kg
- clearance [32]: 0.63 L/h/kg
- AUC [33]: 5 µM·h
- Tmax [34]: 4 h
- AUC [35]: 20.6 µM·h
- Papp B→A [36]: 16 ×10⁻⁶ cm/s
- bioavailability [37]: 20.7%
- EC50 (Histamine H4 receptor [38]): > 10 µM
